Measurements taken from ChEMBL document CHEMBL4411305, “5-Aminothiophene-2,4-dicarboxamide analogues as hepatitis B virus capsid assembly effectors” (Eur J Med Chem, 2019).
pEC50: −log10 of the molar value. Values after ≈ are worked out from the molar mass of the structure shown. Active and inactive are the calls of the source. No rule for the calls is given here.

Legend:
[1] = system: HepG2; test: (§1) Cytotoxicity against human HepG2 cells assessed as reduction in cell viability incubated for 2 days prior to compound washout followed by compound redosing and measured after 2 days by XTT assay; format: cell-based; details: hepg2, 48 h
[2] = system: Hepatitis B virus; test: Antiviral activity against HBV infected in human HepAD38 cells assessed as reduction in total DNA production incubated for 2 days prior to compound washout followed by compound redosing and measured after 2 days by dot-blot analysis; format: functional, organism-based
Procedure, shortened: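 HepAD38 cells seeded at 3 × 10^4/well in tetracycline medium; next day washed twice with PBS and given tet-free complete medium with 2-fold serial dilutions, 1% final DMSO, replaced with fresh compound medium after 2 days. After 2 more days cells lysed (NP-40), DNA alkali-denatured, dot-blotted, probed with DIG-labelled HBV probe; chemiluminescence densitometry, variable-slope fit; mean ± SD of ≥2 experiments.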

[3] = system: Hepatitis B virus; test: Binding affinity to HBV dimeric capsid protein C150 mutant expressed in Escherichia coli BL21 (DE3) at 20 uM by Sypro orange staining based RT-PCR analysis
[4] = Oral bioavailability in CD-1 mouse at 10 mg/kg by LC-MS/MS analysis; format: ADME, organism-based; details: CD-1, mouse, in vivo
Procedure, shortened: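 Male CD-1 mice (25–35 g), n = 4 per route; typical doses 2 mg/kg IV and 10 mg/kg PO in DPBS with up to 42% 2-hydroxypropyl-β-cyclodextrin; serial saphenous blood to 24 h (8 points); plasma by LC-MS/MS; non-compartmental analysis; F = (AUCpo/AUCiv)×(Doseiv/Dosepo).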

[5] = Protein binding in human plasma at 5 uM incubated for 5 hrs by LC-MS/MS-based equilibrium dialysis method; format: ADME, cell-free
Procedure, shortened: (§2)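 Equilibrium dialysis in duplicate: compound spiked at 5 μM into normal human or mouse plasma, dialyzed against DPBS 5 h at 37 °C; both chambers sampled and quenched in acetonitrile with internal standard; LC-MS/MS gives percent bound.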

[6] = Intrinsic clearance in human liver microsomes assessed as glucuronidation per mg protein at 1 uM in presence of UDPGA by LC-MS/MS analysis; format: ADME, Microsome
Procedure, shortened: (§3)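 Glucuronidation: typically 1 μM compound with 0.5 mg/mL microsomal protein, alamethicin 50 μg/mg protein, 1 mM MgCl2, 5 mM UDPGA in 0.1 M potassium phosphate pH 7.4, 37 °C; timed aliquots quenched in acetonitrile; LC-MS/MS gives CLint (μl/min/mg protein); triplicate; 7-hydroxycoumarin positive control.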

[7] = Intrinsic clearance in mouse liver microsomes assessed as glucuronidation per mg protein at 1 uM in presence of UDPGA by LC-MS/MS analysis; format: ADME, Microsome; procedure, shortened: as §3
[8] = Stability in Dulbecco's phosphate buffered saline assessed as parent compound remaining at 1 uM after 24 hrs by LC-MS/MS analysis; format: physicochemical; details: read-out: Stability
Procedure, shortened: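 Compound, typically 1 μM final, incubated in DPBS at 37 °C in triplicate; samples at 0, 1, 3, 6, 24 h quenched with 3 volumes acetonitrile containing internal standard; parent measured by LC-MS/MS.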

[9] = Apparent permeability from apical to basolateral side in human Caco2 cells measured after 20 to 80 mins by LC-MS/MS analysis; format: ADME, cell-based; details: caco-2
[10] = Thermodynamic aqueous solubility in Dulbecco's phosphate buffered saline using solid sample incubated for 72 hrs under shaking condition by LC-MS/MS analysis; format: physicochemical; details: read-out: Therm_solubility
[11] = Half life in human plasma at 1 uM by LC-MS/MS analysis; format: ADME, cell-free
[12] = Half life in mouse plasma at 1 uM by LC-MS/MS analysis; format: ADME, cell-free
[13] = Apparent permeability from basolateral to apical side in human Caco2 cells measured after 20 to 80 mins by LC-MS/MS analysis; format: ADME, cell-based; details: caco-2
[14] = Intrinsic clearance in human liver microsomes assessed as NADPH-dependent metabolism per mg protein at 1 uM in presence of NADPH by LC-MS/MS analysis; format: ADME, Microsome
[15] = Protein binding in mouse plasma at 5 uM incubated for 5 hrs by LC-MS/MS-based equilibrium dialysis method; format: ADME, cell-free; procedure, shortened: as §2
[16] = Intrinsic clearance in mouse liver microsomes assessed as NADPH-dependent metabolism per mg protein at 1 uM in presence of NADPH by LC-MS/MS analysis; format: ADME, Microsome
[17] = as §1; format: cell-based; details: HepG2 cells

SMILES | CC50 [1] [µM] | pEC50 [2] | Activity [3] | other results
Cc1ccc(CC(=O)Nc2sc(C(=O)Nc3ccccc3)c(C)c2C(N)=O)cc1F | > 100 | < 5.00 | Active | –
Cc1c(C(=O)Nc2ccccc2)sc(N)c1C(=O)NC1CC1 | – | < 5.00 | inactive | –
Cc1cc(NC(=O)c2sc(N)c(C(N)=O)c2C)ccc1Br | 107 | – | Active | bioavailability [4]: 46%
CCOC(=O)c1c(N)sc(C(=O)Nc2ccccc2)c1C | 76 | < 5.00 | Active | –
Cc1c(C(=O)Nc2ccccc2)sc(N)c1C(=O)NC(C)C | – | < 5.00 | inactive | –
Cc1c(C(=O)Nc2ccc(F)c(F)c2)sc(N)c1C(N)=O | > 100 | – | Active | PPB [5]: 86%; intrinsic clearance (CLint) [6]: < 0.1 µL/min; intrinsic clearance (CLint) [7]: 5.2 µL/min; remaining at 24 h, 1 µM [8]: > 90%; Papp [9]: 24.8 ×10⁻⁶ cm/s; solubility thermodynamic at 72 h [10]: 11 µM (≈ 3.42 µg/mL); t1/2 [11]: > 24 h; t1/2 [12]: > 24 h; Papp [13]: 27.6 ×10⁻⁶ cm/s; Microsomal intrinsic clearance [14]: 3.4 µL/min; PPB [15]: 80%; intrinsic clearance per mg protein [16]: 25 µL/min
COc1ccc(CNC(=O)c2c(N)sc(C(=O)Nc3ccccc3)c2C)cc1 | – | < 5.00 | Active | –
Cc1c(C(=O)Nc2ccccc2)sc(NC(=O)Cc2ccc(F)c(F)c2)c1C(N)=O | > 100 | 5.00 | Active | –
Cc1c(C(=O)Nc2ccccc2)sc(N)c1C(N)=S | – | < 5.00 | Active | CC50 at 48 h [17]: > 100 µM
Cc1c(C(=O)Nc2ccc(F)c(C#N)c2)sc(N)c1C(N)=O | > 100 | – | Active | PPB [5]: 80%; intrinsic clearance (CLint) [6]: 0.1 µL/min; intrinsic clearance (CLint) [7]: 2 µL/min; remaining at 24 h, 1 µM [8]: > 90%; solubility thermodynamic at 72 h [10]: 6.7 µM (≈ 2.13 µg/mL); t1/2 [11]: > 24 h; t1/2 [12]: > 24 h; Microsomal intrinsic clearance [14]: 2.4 µL/min; PPB [15]: 69%; intrinsic clearance per mg protein [16]: 4.2 µL/min
Cc1c(C(=O)Nc2ccc(F)c(F)c2)sc(N)c1C(=O)Nc1ccc(Cl)cc1 | – | < 5.00 | Active | –
Cc1c(C(=O)Nc2ccc(F)c(F)c2)sc(N)c1C#N | > 100 | 5.00 | Active | –
